Active and inactive are the calls of the source. No cut-off for these calls is given here.
What was measured:
[1] = tested on: Salmonella typhi; test: Antibacterial activity against Salmonella typhi by two-fold agar dilution method; assay type: functional, Salmonella enterica subsp. enterica serovar Typhi; conditions: Salmonella enterica
Summary of the method: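 MIC in µg/mL by twofold serial agar dilution on brain-heart infusion agar.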

[2] = tested on: Pseudomonas aeruginosa; test: Antibacterial activity against Pseudomonas aeruginosa by two-fold agar dilution method; assay type: functional, organism-based
Summary of the method: (§1)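 MIC determined by twofold serial dilution in brain-heart infusion agar. Values are reported in µg/mL.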

[3] = tested on: Staphylococcus aureus; test: Antibacterial activity against Staphylococcus aureus Smith by two-fold agar dilution method; assay type: functional; summary of the method: as §1
[4] = tested on: Streptococcus pyogenes; test: Antibacterial activity against Streptococcus pyogenes C-203 by two-fold agar dilution method; assay type: functional; summary of the method: as §1
[5] = tested on: Staphylococcus aureus; test: Antibacterial activity against Staphylococcus aureus 45 by two-fold agar dilution method; assay type: functional; summary of the method: as §1
[6] = tested on: Pasteurella multocida; test: Antibacterial activity against Pasteurella multocida 10544 by two-fold agar dilution method; assay type: functional; summary of the method: as §1
[7] = tested on: Proteus mirabilis; test: Antibacterial activity against Proteus mirabilis by two-fold agar dilution method; assay type: functional; summary of the method: as §1
[8] = tested on: Proteus mirabilis; test: Antibacterial activity against Proteus mirabilis infected in sc dosed mouse assessed as protection against bacterial infection; assay type: functional
Summary of the method: (§2)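 Mice were challenged intraperitoneally with Proteus mirabilis, and compound was given by the line's route (oral or subcutaneous). The CD50 is the total dose in mg/kg that protects 50% of challenged mice.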

[9] = tested on: Proteus vulgaris; test: Antibacterial activity against Proteus vulgaris by two-fold agar dilution method; assay type: functional; summary of the method: as §1
[10] = tested on: Escherichia coli; test: Antibacterial activity against Escherichia coli Juhl by two-fold agar dilution method; assay type: functional; summary of the method: as §1
[11] = tested on: Proteus mirabilis; test: Antibacterial activity against Proteus mirabilis infected in po dosed mouse assessed as protection against bacterial infection; assay type: functional; summary of the method: as §2
[12] = tested on: Klebsiella pneumoniae; test: Antibacterial activity against Klebsiella pneumoniae 8045 by two-fold agar dilution method; assay type: functional; summary of the method: as §1
[13] = tested on: Enterococcus; test: Antibacterial activity against Enterococcus 89 by two-fold agar dilution method; assay type: functional; summary of the method: as §1

Row | Compound | MIC [1] | Activity [2] | MIC [3] | MIC [4] | MIC [5] | MIC [6] | MIC [7] | CD50 [8] | MIC [9] | MIC [10] | CD50 [11] | MIC [12] | MIC [13]
1 | C/C(=N\NC(=N)N)C1=C(O)[C@H](N)[C@@H]2Cc3c(c(O)c4c(O)c(C)ccc4c3C)C(=O)[C@]2(O)C1=O.Cl | 25 mg/L | inactive | 50 mg/L | 25 mg/L | 50 mg/L | 3.1 mg/L | 12.5 mg/L | 12.5 mg/kg | 12.5 mg/L | 25 mg/L | 100 mg/kg | 12.5 mg/L | 50 mg/L
2 | C/C(=N\N1CCN(CCO)CC1)C1=C(O)[C@H](N)[C@@H]2Cc3c(c(O)c4c(O)c(C)ccc4c3C)C(=O)[C@]2(O)C1=O.Cl | 1.56 mg/L | inactive | 6.2 mg/L | 3.1 mg/L | 12.5 mg/L | 0.39 mg/L | 3.1 mg/L | 25 mg/kg | 3.1 mg/L | 6.2 mg/L | 100 mg/kg | 1.56 mg/L | 6.2 mg/L
3 | C/C(=N\NC(N)=O)C1=C(O)[C@H](N)[C@@H]2Cc3c(c(O)c4c(O)c(C)ccc4c3C)C(=O)[C@]2(O)C1=O.Cl | 6.2 mg/L | inactive | 25 mg/L | 25 mg/L | 25 mg/L | 1.56 mg/L | 25 mg/L | – | 12.5 mg/L | 25 mg/L | – | 12.5 mg/L | 50 mg/L
4 | C/C(=N\c1ccc(S(N)(=O)=O)cc1)C1=C(O)[C@H](N)[C@@H]2Cc3c(c(O)c4c(O)c(C)ccc4c3C)C(=O)[C@]2(O)C1=O.Cl | 0.7 mg/L | inactive | 3.1 mg/L | 3.1 mg/L | 6.2 mg/L | 0.2 mg/L | 3.1 mg/L | 6.25 mg/kg | 1.56 mg/L | 6.2 mg/L | <25 mg/kg | 1.56 mg/L | 6.2 mg/L
5 | CC(=O)NS(=O)(=O)c1ccc(/N=C(\C)C2=C(O)[C@H](N)[C@@H]3Cc4c(c(O)c5c(O)c(C)ccc5c4C)C(=O)[C@]3(O)C2=O)cc1.Cl | 1.5 mg/L | inactive | 3.1 mg/L | 3.1 mg/L | 6.2 mg/L | 0.78 mg/L | 6.2 mg/L | 6.25 mg/kg | 3.1 mg/L | 6.2 mg/L | 100 mg/kg | 1.56 mg/L | 12.5 mg/L
6 | C/C(=N\Nc1ccccc1)C1=C(O)[C@H](N)[C@@H]2Cc3c(c(O)c4c(O)c(C)ccc4c3C)C(=O)[C@]2(O)C1=O.Cl | 25 mg/L | inactive | 6.2 mg/L | 6.2 mg/L | 6.2 mg/L | 0.78 mg/L | 50 mg/L | – | 50 mg/L | 50 mg/L | – | 12.5 mg/L | 12.5 mg/L
7 | C/C(=N\N(C)C)C1=C(O)[C@H](N)[C@@H]2Cc3c(c(O)c4c(O)c(C)ccc4c3C)C(=O)[C@]2(O)C1=O.Cl | 3.1 mg/L | inactive | 12.5 mg/L | 6.2 mg/L | 12.5 mg/L | 0.78 mg/L | 6.2 mg/L | – | 6.2 mg/L | 12.5 mg/L | – | 6.2 mg/L | 6.2 mg/L
8 | C/C(=N\NC(=O)c1ccc(O)cc1)C1=C(O)[C@H](N)[C@@H]2Cc3c(c(O)c4c(O)c(C)ccc4c3C)C(=O)[C@]2(O)C1=O.Cl (stereo in doubt) | 25 mg/L | inactive | 50 mg/L | 50 mg/L | 50 mg/L | 3.1 mg/L | 12.5 mg/L | – | 12.5 mg/L | 50 mg/L | – | 25 mg/L | 100 mg/L
9 | C/C(=N\N1CCN(C)CC1)C1=C(O)[C@H](N)[C@@H]2Cc3c(c(O)c4c(O)c(C)ccc4c3C)C(=O)[C@]2(O)C1=O.Cl | 3.1 mg/L | inactive | 6.2 mg/L | 3.1 mg/L | 6.2 mg/L | 0.78 mg/L | 6.2 mg/L | 12.5 mg/kg | 6.2 mg/L | 6.2 mg/L | 25 mg/kg | 3.1 mg/L | 12.5 mg/L
10 | C/C(=N\c1ccc(C(=O)O)cc1)C1=C(O)[C@H](N)[C@@H]2Cc3c(c(O)c4c(O)c(C)ccc4c3C)C(=O)[C@]2(O)C1=O.Cl | 1.5 mg/L | inactive | 3.1 mg/L | 3.1 mg/L | 6.2 mg/L | 0.39 mg/L | 3.1 mg/L | – | 1.56 mg/L | 6.2 mg/L | – | 1.56 mg/L | 6.2 mg/L
11 | CC(=O)C1=C(O)[C@H](N)[C@@H]2Cc3c(c(O)c4c(O)c(C)ccc4c3C)C(=O)[C@]2(O)C1=O.Cl [CETOCYCLINE HYDROCHLORIDE] | 1.5 mg/L | inactive | 3.1 mg/L | 3.1 mg/L | 6.2 mg/L | 0.39 mg/L | 1.56 mg/L | 12.5 mg/kg | 1.56 mg/L | 6.2 mg/L | 200 mg/kg | 3.1 mg/L | 6.2 mg/L
12 | C/C(=N\c1ccc(F)cc1)C1=C(O)[C@H](N)[C@@H]2Cc3c(c(O)c4c(O)c(C)ccc4c3C)C(=O)[C@]2(O)C1=O.Cl | 1.5 mg/L | inactive | 6.2 mg/L | 3.1 mg/L | 12.5 mg/L | 0.39 mg/L | 3.1 mg/L | – | 1.56 mg/L | 6.2 mg/L | – | 1.56 mg/L | 12.5 mg/L
13 | C/C(=N\c1ccc(C)cc1)C1=C(O)[C@H](N)[C@@H]2Cc3c(c(O)c4c(O)c(C)ccc4c3C)C(=O)[C@]2(O)C1=O.Cl | 3.1 mg/L | inactive | 12.5 mg/L | 6.2 mg/L | 12.5 mg/L | 0.39 mg/L | 6.2 mg/L | – | 6.2 mg/L | 25 mg/L | – | 6.2 mg/L | 25 mg/L
14 | CC(=O)N/N=C(\C)C1=C(O)[C@H](N)[C@@H]2Cc3c(c(O)c4c(O)c(C)ccc4c3C)C(=O)[C@]2(O)C1=O.Cl | 6.2 mg/L | inactive | 12.5 mg/L | 6.2 mg/L | 12.5 mg/L | 0.78 mg/L | 6.2 mg/L | 25 mg/kg | 6.2 mg/L | 12.5 mg/L | 50 mg/kg | 6.2 mg/L | 12.5 mg/L
